From publication PMC4680848 (Structure (London, England : 1993), 2015)
Entries after “also recorded” stand apart in the source; their conditions may differ.

Assays:
isolated SBD of BiP = experiment: Fluorescence polarization NR peptide binding affinity; parameters: species or system human; details: isolated SBD vs full-length BiP
Outline: (§1)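 Human BiP proteins (wild type or variant) were made as Smt3 fusions in E. coli BL21(DE3)Gold. They were purified on HisTrap, cut with Ulp1, run over a second HisTrap, then HiTrap Q and Superdex 200, and stored in 5 mM Hepes-KOH pH7.5, 10 mM KCl. Binding of NR peptide (NRLLLTG) was read by fluorescence polarization across serial protein dilutions. Kd was fitted from binding curves; standard errors come from at least 6 assays on more than two protein purifications.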

BiP-PP = experiment: Single-turnover ATPase assay; type: biochemical, human; details: single turn-over
BiP SBD-Tev-NR = experiment: Fluorescence polarization NR peptide binding; parameters: species or system human; details: SBD with covalently linked NR peptide; WT BiP SBD as positive control
Outline: as §1

human BiP [1] = target: T1, human BiP (Homo sapiens, UniProt P11021); experiment: Fluorescence anisotropy peptide substrate binding kinetics
BiP-PP (G486P/G493P) [2] = target: T2, BiP-PP (G486P/G493P) (Homo sapiens, UniProt P11021, G486P/G493P); experiment: Fluorescence polarization peptide binding affinity
human BiP [3] = target: T1, human BiP; experiment: Fluorescence polarization NR peptide binding affinity; details: WT BiP
Outline: as §1

BiP-T229A = experiment: Fluorescence polarization NR peptide binding; parameters: species or system human; details: effect of ATP, WT BiP as positive control
Outline: as §1

BiP R532E = BiP R532E (Homo sapiens, UniProt P11021, R532E); experiment: Fluorescence anisotropy NR peptide binding affinity; details: WT BiP as control
Outline: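 BiP wild type and mutants were expressed in E. coli BL21(DE3)Gold as Smt3 fusions. Purification was by HisTrap, Ulp1 tag removal, a second HisTrap, HiTrap Q and Superdex 200. Fluorescence polarization/anisotropy binding of NR peptide (NRLLLTG) was measured with serial dilutions of protein, in the presence of ADP or ATP. Kd was calculated from the binding data.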

BiP-L3,4′ = experiment: Fluorescence polarization NR peptide binding; parameters: species or system human; details: L3,4′ modification (TASDNQP→VGG); WT BiP as positive control
Outline: as §1

BiP-PP (G486P/G493P) [4] = target: T2, BiP-PP (G486P/G493P); experiment: Fluorescence anisotropy peptide substrate binding kinetics; details: F-NR peptide
[5] = target: F-NR peptide (labelled NR peptide, sequence NRLLLTG); experiment: fluorescence polarisation
[6] = target: T3, BiP SBD-L3,4′ (residues 418-636), the SBD part of SBD-L3,4′-Tev-NR (human, UniProt P11021 418-636, L3,4′ (TASDNQP→VGG)); experiment: crystal structure
T3 sequence (looked up): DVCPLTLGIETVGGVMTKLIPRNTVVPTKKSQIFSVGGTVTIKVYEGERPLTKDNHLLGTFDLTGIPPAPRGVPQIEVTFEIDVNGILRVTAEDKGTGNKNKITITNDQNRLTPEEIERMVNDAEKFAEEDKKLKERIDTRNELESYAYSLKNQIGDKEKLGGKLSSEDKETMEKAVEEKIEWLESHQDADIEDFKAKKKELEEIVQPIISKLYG

[7] = tested on: DnaK-PP (DnaK-G461P/G468P); experiment: Single-turnover ATPase assay; type: biochemical, E. coli
BiP [8] = experiment: Single-turnover ATPase assay; type: biochemical, human
BiP [9] = details: ref Marcinowski et al., 2011; cited from earlier work

T1 sequence (P11021 19-654): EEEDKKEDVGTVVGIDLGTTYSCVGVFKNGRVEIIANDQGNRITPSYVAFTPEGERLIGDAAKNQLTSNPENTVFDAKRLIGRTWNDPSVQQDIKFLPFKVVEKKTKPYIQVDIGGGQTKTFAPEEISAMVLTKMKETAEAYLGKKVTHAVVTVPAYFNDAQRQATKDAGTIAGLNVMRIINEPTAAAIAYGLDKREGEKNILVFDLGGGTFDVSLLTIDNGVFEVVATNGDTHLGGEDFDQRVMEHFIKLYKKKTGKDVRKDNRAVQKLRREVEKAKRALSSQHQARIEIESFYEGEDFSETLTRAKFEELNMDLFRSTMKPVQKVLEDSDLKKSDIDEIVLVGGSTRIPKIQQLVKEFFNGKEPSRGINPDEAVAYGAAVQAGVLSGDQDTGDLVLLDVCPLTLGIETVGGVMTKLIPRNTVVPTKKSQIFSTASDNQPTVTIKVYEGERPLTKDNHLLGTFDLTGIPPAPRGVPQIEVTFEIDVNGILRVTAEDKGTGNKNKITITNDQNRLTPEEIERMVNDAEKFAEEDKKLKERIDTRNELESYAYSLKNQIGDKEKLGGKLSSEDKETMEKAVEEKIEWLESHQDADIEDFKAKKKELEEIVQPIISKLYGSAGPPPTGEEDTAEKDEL
Chain of BiP R532E (P11021 19-654 R532E): as the sequence (P11021 19-654) above, with R514E counted along it
T2 sequence (P11021 25-654 G486P/G493P limits assumed): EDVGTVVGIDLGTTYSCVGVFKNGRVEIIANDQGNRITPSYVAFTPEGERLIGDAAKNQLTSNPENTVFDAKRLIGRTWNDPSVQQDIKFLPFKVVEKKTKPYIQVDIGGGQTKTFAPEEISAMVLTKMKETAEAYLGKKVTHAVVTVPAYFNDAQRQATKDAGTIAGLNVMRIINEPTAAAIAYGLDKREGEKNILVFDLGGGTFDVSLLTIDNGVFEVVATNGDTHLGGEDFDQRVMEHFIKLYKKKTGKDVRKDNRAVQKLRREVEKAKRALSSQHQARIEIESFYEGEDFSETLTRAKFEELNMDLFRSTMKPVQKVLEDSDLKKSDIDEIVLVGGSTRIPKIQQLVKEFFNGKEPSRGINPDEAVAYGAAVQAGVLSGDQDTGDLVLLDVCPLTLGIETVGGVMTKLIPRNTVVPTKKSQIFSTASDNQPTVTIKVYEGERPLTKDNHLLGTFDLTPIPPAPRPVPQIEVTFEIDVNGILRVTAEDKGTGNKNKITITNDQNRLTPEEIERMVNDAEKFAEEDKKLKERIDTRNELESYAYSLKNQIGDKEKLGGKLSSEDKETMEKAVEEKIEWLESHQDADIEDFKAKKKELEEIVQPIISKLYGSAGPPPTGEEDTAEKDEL

NRLLLTG [NR peptide]
affinity of isolated SBD for NR peptide (isolated SBD of BiP): affinity comparable to full-length BiP
stimulation of ATPase activity by NR peptide (BiP-PP): failed to stimulate the ATPase activity; also recorded: little appreciable stimulation
binding of free NR peptide (BiP SBD-Tev-NR): Neither BiP SBD-Tev–NR nor SBD-L3,4′-Tev-NR showed appreciable binding; also recorded: completely blocks the binding of free NR peptide
binding kinetics, both on and off rates, relative to DnaK (human BiP [1]; BiP vs DnaK, Fig. S1a,b): much slower than those of DnaK
binding kinetics in the presence of ADP (human BiP [1]; WT BiP, +ADP, F-NR peptide): binding kinetics are slow
binding kinetics in the presence of ATP (human BiP [1]; WT BiP, +ATP, F-NR peptide): fast binding kinetics
affinity for NR peptide in the presence of ADP (BiP-PP (G486P/G493P) [2]): reduced affinity
binding affinity in the presence of ADP (human BiP [3]; +ADP): binding affinity is high
affinity for NR peptide in the presence of ATP (human BiP [3]; +ATP): drastically reduced the affinity
NR peptide binding (human BiP [3]; fluorescence polarization, serial dilutions of BiP): binds NR peptide through its SBD and in an ATP-sensitive manner; also recorded: good affinity
NR peptide binding / affinity, ATP sensitivity (BiP-T229A): binds NR peptide in an ATP-sensitive manner like that of WT BiP; also recorded: significantly reduced affinity for NR peptide in the presence of ATP
affinity for NR peptide in the presence of ADP (BiP R532E; +ADP): normal affinity
affinity for NR peptide in the presence of ATP (BiP R532E; +ATP): higher than that of WT BiP
affinity for NR peptide / NR peptide binding (BiP-L3,4′): drastically compromised the NR peptide binding; also recorded: drastically reduced affinity
binding kinetics in the presence of ADP (BiP-PP (G486P/G493P) [4]): fast binding kinetics

human BiP (binding immunoglobulin protein), wild type (from UniProt P11021 19-654) (natural protein)
Kd relative to that of DnaK [5]: 2 times lower

B1: NR peptide (sequence NRLLLTG), unlabelled (peptide)
peptide: NRLLLTG
binding result [6]: binds

B2: ERdj3: an abundant class I Hsp40 in ER, proposed to be an Hsp40 for BiP (protein)
chain: GRDFYKILGVPRSASIKDIKKAYRKLALQLHPDRNPDDPQAQEKFQDLGAAYEVLSDSEKRKQYDTYGEEGLKDGHQSSHGDIFSHFFGDFGFMFGGTPRQQDRNIPRGSDIIVDLEVTLEEVYAGNFVEVVRNKPVARQAPGKRKCNCRQEMRTTQLGPGRFQMTQEVVCDECPNVKLVNEERTLEVEIEPGVRDGMEYPFIGEGEPHVDGEPGDLRFRIKVVKHPIFERRGDDLYTNVTISLVESLVGFEMDITHLDGHKVHISRDKITRPGAKLWKKGEGLPNFDNNNIKGSLIITFDVDFPKEQLTEEAREGIKQLLKQGSVQKVYNGLQGY
stimulation of ATPase activity by ERdj3 (BiP-PP): Neither ERdj3 (d) nor DnaJ (f) showed appreciable stimulation; also recorded: failed to show any appreciable stimulation
stimulation of ATPase activity by ERdj3 ([7]; DnaK-PP, single turn-over): significant stimulation; also recorded: significant stimulation on DnaK-PP although to less extend than that of DnaJ; also recorded: stimulated DnaK-PP significantly
fold of stimulation of ATPase activity by ERdj3 (BiP [8]; ERdj3 at 4 μM, intrinsic ATPase activity set as 1): more than 20 fold
interaction of ERdj3 with BiP in the presence of ADP (BiP [9]): significant interaction with BiP in the presence of ADP
stimulation of ATPase activity by ERdj3 (DnaK; single turn-over): stimulated DnaK’s ATPase activity robustly

B3: DnaJ: an Hsp40 co-chaperone for DnaK and founding representative of the class I Hsp40s (protein)
chain: MAKQDYYEILGVSKTAEEREIRKAYKRLAMKYHPDRNQGDKEAEAKFKEIKEAYEVLTDSQKRAAYDQYGHAAFEQGGMGGGGFGGGADFSDIFGDVFGDIFGGGRGRQRAARGADLRYNMELTLEEAVRGVTKEIRIPTLEECDVCHGSGAKPGTQPQTCPTCHGSGQVQMRQGFFAVQQTCPHCQGRGTLIKDPCNKCHGHGRVERSKTLSVKIPAGVDTGDRIRLAGEGEAGEHGAPAGDLYVQVQVKQHPIFEREGNNLYCEVPINFAMAALGGEIEVPTLDGRVKLKVPGETQTGKLFRMRGKGVKSVRGGAQGDLLCRVVVETPVGLNERQKQLLQELQESFGGPTGEHNSPRSKSFFDGVKKFFDDLTR
stimulation of ATPase activity by DnaJ (BiP-PP): Neither ERdj3 (d) nor DnaJ (f) showed appreciable stimulation; also recorded: failed to stimulate BiP-PP appreciably
stimulation of ATPase rate by DnaJ relative to WT DnaK ([7]; DnaK-PP vs WT DnaK): about two thirds of that of WT
stimulation of ATPase activity by DnaJ ([7]; DnaK-PP, single turn-over): significant stimulation; also recorded: stimulates the ATPase rate of DnaK-PP drastically; also recorded: stimulated DnaK-PP significantly
stimulation of ATPase activity by DnaJ (BiP [8]; compared with ERdj3): stimulated BiP although to less extend as ERdj3
fold of stimulation of ATPase rate by DnaJ (DnaK; DnaJ at 0.4 μM, intrinsic ATPase activity set as 1): ~60 fold
